Measured values as given in publication PMC6427047 (Cell chemical biology, 2017).

Assays:
8 selected kinases = experiment: Immunoblot validation of kinase degradation in MOLM-14 cells; type: cell-based, Human; conditions: pretreatment then 4-hour co-treatment with TL12-186
In short: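 MOLM-14 cells were exposed to test compound for 4 h, then lysed. Lysates were cleared by max-speed centrifugation at 4°C for 10 min. Protein was quantified by BCA and normalized. Samples were mixed with LDS sample buffer containing fresh 10% 2-mercaptoethanol and immunoblotted for the target kinases.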

FLT3 = biological target: T1, FLT3 (Homo sapiens, UniProt P36888); experiment: Immunoblot in MOLM-14 cells; type: cell-based
T1 sequence (P36888 610-943 limits assumed): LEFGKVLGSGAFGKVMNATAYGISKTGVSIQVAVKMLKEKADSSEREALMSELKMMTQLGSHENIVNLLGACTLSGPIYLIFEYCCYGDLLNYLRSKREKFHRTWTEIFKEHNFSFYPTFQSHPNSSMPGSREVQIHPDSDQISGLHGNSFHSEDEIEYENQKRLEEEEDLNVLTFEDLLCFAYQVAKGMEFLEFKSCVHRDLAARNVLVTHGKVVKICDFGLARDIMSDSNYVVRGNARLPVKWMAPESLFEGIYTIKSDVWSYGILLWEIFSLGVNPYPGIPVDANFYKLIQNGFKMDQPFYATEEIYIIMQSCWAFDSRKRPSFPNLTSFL

[1] = test system: WT and CRBN−/− MOLM-14 and MOLT-4 cells; experiment: 2-day proliferation assays, WT and CRBN−/− cells; type: cell-based, Human; conditions: CRBN−/− MOLM-14 and MOLT-4, 2-day

Structure (SMILES)	effect of 4-hour pretreatment on TL12-186-induced kinase degradation (8 selected kinases)	further results
CC(C)C[C@H](NC(=O)[C@H](CCc1ccccc1)NC(=O)CN1CCOCC1)C(=O)N[C@@H](Cc1ccccc1)C(=O)N[C@@H](CC(C)C)C(=O)[C@@]1(C)CO1 [carfilzomib]	reverse the degradation effect of TL12-186	
NS(=O)(=O)OC[C@@H]1C[C@@H](n2ccc3c(N[C@H]4CCc5ccccc54)ncnc32)C[C@@H]1O [MLN4924]	reverse the degradation effect of TL12-186	
CCN(CC)CCCC(C)Nc1ccnc2cc(Cl)ccc12 (centres unmarked) [chloroquine]		rescue of TL12-186-induced FLT3 degradation by autophagy inhibition (FLT3): cannot significantly rescue the degradation of FLT3
Nc1cccc2c1C(=O)N(C1CCC(=O)NC1=O)C2=O (centres unmarked) [pomalidomide]	reverse the degradation effect of TL12-186	
CC(C)S(=O)(=O)c1ccccc1Nc1nc(Nc2ccc(N3CCC(N4CCN(C)CC4)CC3)cc2)ncc1Cl [TL13-87]		inhibition of cellular proliferation in CRBN−/− cells [1]: more potent inhibition of cellular proliferation relative to the degrader molecules
